Measured values taken from ChEMBL document CHEMBL1806352, “Discovery of imidazo[1,2-b]pyridazines as IKKβ inhibitors. Part 3: exploration of effective compounds in arthritis models” (Bioorg Med Chem Lett, 2011).

Legend:
[1] = Octanol-phosphate buffered saline distribution coefficient, log D of the compound at pH 7.4; type: physicochemical
How it was run: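 PBS pH 7.4 and 1-octanol were mutually pre-saturated for over 12 h. Compound (200 µM) was dissolved in one phase, an equal volume of the other phase was added, and the mixture was shaken 30 min at room temperature. Both phases were assayed by HPLC or LC/MS. Log D7.4 was calculated as log of the octanol/PBS peak area ratio.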

[2] = Permeability of the compound at pH 7.4 by PAMPA method; type: ADME; settings: read-out: permeability
How it was run: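 PAMPA was run with the donor filter coated with a phospholipid solution and the acceptor plate filled with acceptor buffer pH 7.4. Plates were incubated 4 h at 25 °C. Compound in both plates was quantified spectrometrically, and effective permeability Pe7.4 was calculated.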

[3] = Apparent permeability across MDCK cells at 10 uM after 1 hr by LC/MS/MS analysis; type: ADME, cell-based, Canis lupus familiaris; settings: dog
How it was run: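 MDCK cells were grown 6 days on transwells to form monolayers. Compound (10 µM in transport buffer, pH 6.0) was added apically. The basolateral side held buffer at pH 7.4 with 4% BSA, and metoprolol served as positive control. After 1 h at 37 °C, basolateral concentration was measured by LC/MS/MS. Papp was calculated from flux over 3600 s across a 0.33 cm² filter.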

[4] = Plasma concentration in BALB/c mouse at 30 mg/kg, po after 90 mins; type: ADME, organism-based; design: dose 30 mg/kg, route oral
[5] = AUC (0 to 24 hrs) in BALB/c mouse at 30 mg/kg, po; type: ADME, organism-based; design: time < 24 hr, dose 30 mg/kg, route oral; settings: plasma
How it was run: (§1)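 Fed female BALB/c mice (7 weeks old, n = 3) received a single oral dose of 30 mg/kg suspended in 0.5% (w/v) methyl cellulose. Blood was drawn at 0.5, 1, 2, 4, 8 and 24 h, and plasma was stored at −20 °C. Drug was quantified by LC/MS/MS, and parameters were derived by non-compartmental analysis.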

[6] = Mean residence time in BALB/c mouse at 30 mg/kg, po; type: ADME, organism-based; design: dose 30 mg/kg, route oral; settings: in vivo; how it was run: as §1
[7] = Oral steady-state volume of distribution in BALB/c mouse at 30 mg/kg, po; type: ADME, organism-based; design: dose 30 mg/kg, route oral; settings: in vivo, read-out: Vss/F; how it was run: as §1
[8] = Cmax in BALB/c mouse at 30 mg/kg, po; type: ADME, organism-based; design: dose 30 mg/kg, route oral; settings: in vivo; how it was run: as §1
[9] = Tmax in BALB/c mouse at 30 mg/kg, po; type: ADME, organism-based; design: dose 30 mg/kg, route oral; settings: in vivo; how it was run: as §1
[10] = AUC (0 to 24 hrs) in Wister-Lewis rat at 30 mg/kg, po; type: ADME, organism-based; design: time < 24 hr, dose 30 mg/kg, route oral; settings: plasma
How it was run: (§2)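 Fed female Wistar–Lewis rats (7–8 weeks old, n = 3) were given 30 mg/kg orally as a suspension in 0.5% (w/v) methyl cellulose. Blood samples (0.3 ml) were taken at 0.5, 1, 2, 4, 8 and 24 h. Plasma levels were measured by LC/MS/MS and analysed non-compartmentally.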

[11] = Mean residence time in Wister-Lewis rat at 30 mg/kg, po; type: ADME, organism-based; design: dose 30 mg/kg, route oral; settings: in vivo; how it was run: as §2
[12] = Oral steady-state volume of distribution in Wister-Lewis rat at 30 mg/kg, po; type: ADME, organism-based; design: dose 30 mg/kg, route oral; settings: in vivo, read-out: Vss/F; how it was run: as §2
[13] = Cmax in Wister-Lewis rat at 30 mg/kg, po; type: ADME, organism-based; design: dose 30 mg/kg, route oral; settings: in vivo; how it was run: as §2
[14] = Tmax in Wister-Lewis rat at 30 mg/kg, po; type: ADME, organism-based; design: dose 30 mg/kg, route oral; settings: in vivo; how it was run: as §2

With O=C(NC[C@@H]1CCCN1)c1ccc(-c2cnc3ccc(NCC4CC4)nn23)cc1 the logD [1] was 1.8 and the Papp [2] was 0.84 ×10⁻⁶ cm/s.

CN(C)CCNC(=O)c1ccc(-c2cnc3ccc(NCC4CC4)nn23)cc1 gave a logD [1] of 2.5 and a Papp at 1 h, 10 µM [3] of 2.1 ×10⁻⁶ cm/s.

CCCN(C[C@@H]1C[C@@H](F)CN1)C(=O)c1ccc(-c2cnc3ccc(NCC4CC4)nn23)cc1 showed a logD [1] of 3.4.

With O=C(c1ccc(-c2cnc3ccc(NCC4CC4)nn23)cc1)N(Cc1ccc(Cl)cc1)C[C@@H]1C[C@@H](F)CN1 the logD [1] was 5.

In the case of O=C(NCCN1CCCC1)c1ccc(-c2cnc3ccc(NCC4CC4)nn23)cc1, the concentration at […] [4] is reported as 440 ng/mL, the logD [1] is reported as 2.6 and the Papp [2] is reported as > 50 ×10⁻⁶ cm/s. For the same compound, the Papp at 1 h, 10 µM [3] was 2.3 ×10⁻⁶ cm/s.

For CN(C)CCNC(=O)c1ccc(-c2cnc3ccc(NCC4CC4)nn23)cc1F, the concentration at […] [4] was 110 ng/mL, the logD [1] was 2.7 and the Papp [2] was > 50 ×10⁻⁶ cm/s. For the same compound, the Papp at 1 h, 10 µM [3] was 6.2 ×10⁻⁶ cm/s.

With O=C(NCCN1CCCC1)c1ccc(-c2cnc3ccc(NCC4CC4)nn23)cc1F the concentration at […] [4] was 290 ng/mL, the logD [1] was 2.8 and the Papp [2] was > 50 ×10⁻⁶ cm/s. It also gave a Papp at 1 h, 10 µM [3] of 5.6 ×10⁻⁶ cm/s.

In the case of O=C(NC[C@@H]1CCCN1)c1ccc(-c2cnc3ccc(NCC4CC4)nn23)cc1F, the concentration at […] [4] is reported as 140 ng/mL, the logD [1] is reported as 1.8 and the Papp [2] is reported as 19 ×10⁻⁶ cm/s.

For O=C(NC[C@@H]1C[C@@H](F)CN1)c1ccc(-c2cnc3ccc(NCC4CC4)nn23)cc1F, the concentration at […] [4] was 380 ng/mL, the logD [1] was 3.1 and the Papp [2] was > 50 ×10⁻⁶ cm/s. For the same compound, the Papp at 1 h, 10 µM [3] was 4.2 ×10⁻⁶ cm/s, the AUC(0-t) at 24 h [5] was 888 ng·h/mL and the MRT [6] was 2.3 h. It also gave a Vd/F [7] of 78 L/kg, a Cmax [8] of 260 ng/mL and a Tmax [9] of 1 h. The AUC(0-t) at 24 h [10] was 23100 ng·h/mL, the MRT [11] was 4.9 h and the Vd/F [12] was 6.5 L/kg. The Cmax [13] was 4100 ng/mL and the Tmax [14] was 4 h.

For O=C(NC[C@@H]1CCCN1)c1ccc(-c2cnc3ccc(NCC4CC4)nn23)cc1Cl, the logD [1] was 2.2 and the Papp [2] was 14 ×10⁻⁶ cm/s.

CN(C)CCNC(=O)c1ccc(-c2cnc3ccc(NCC4CC4)nn23)nc1 gave a logD [1] of 2 and a Papp [2] of 14 ×10⁻⁶ cm/s.

In the case of O=C(NCCN1CCCC1)c1ccc(-c2cnc3ccc(NCC4CC4)nn23)nc1, the logD [1] is reported as 2 and the Papp [2] is reported as 11 ×10⁻⁶ cm/s.

With CCCNc1ccc2ncc(-c3ccc(C(=O)NC[C@@H]4C[C@@H](F)CN4)c(F)c3)n2n1 the concentration at […] [4] was 540 ng/mL, the logD [1] was 3.1 and the Papp [2] was > 50 ×10⁻⁶ cm/s.

In the case of CCCCNc1ccc2ncc(-c3ccc(C(=O)NC[C@@H]4C[C@@H](F)CN4)c(F)c3)n2n1, the concentration at […] [4] is reported as 600 ng/mL, the logD [1] is reported as 3.5 and the Papp [2] is reported as > 50 ×10⁻⁶ cm/s.

For CCCCCNc1ccc2ncc(-c3ccc(C(=O)NC[C@@H]4C[C@@H](F)CN4)c(F)c3)n2n1, the concentration at […] [4] was 93 ng/mL, the logD [1] was 4 and the Papp [2] was > 50 ×10⁻⁶ cm/s.

With O=C(NC[C@@H]1C[C@@H](F)CN1)c1ccc(-c2cnc3ccc(NC4CCC4)nn23)cc1F the concentration at […] [4] was 1400 ng/mL, the logD [1] was 3.3 and the Papp [2] was > 50 ×10⁻⁶ cm/s. For the same compound, the Papp at 1 h, 10 µM [3] was 7 ×10⁻⁶ cm/s, the AUC(0-t) at 24 h [5] was 1860 ng·h/mL and the MRT [6] was 2 h. For the same compound, the Vd/F [7] was 32 L/kg, the Cmax [8] was 750 ng/mL and the Tmax [9] was 1 h. It also gave an AUC(0-t) at 24 h [10] of 95300 ng·h/mL, an MRT [11] of 5.1 h and a Vd/F [12] of 1.7 L/kg. For the same compound, the Cmax [13] was 16000 ng/mL and the Tmax [14] was 2.8 h.

In the case of O=C(NC[C@@H]1C[C@@H](F)CN1)c1ccc(-c2cnc3ccc(NC4CCCC4)nn23)cc1F, the concentration at […] [4] is reported as 660 ng/mL, the logD [1] is reported as 3.6 and the Papp [2] is reported as > 50 ×10⁻⁶ cm/s.

For CSCCNc1ccc2ncc(-c3ccc(C(=O)NC[C@@H]4C[C@@H](F)CN4)c(F)c3)n2n1, the logD [1] was 2.8 and the Papp [2] was > 50 ×10⁻⁶ cm/s.

CSCCCNc1ccc2ncc(-c3ccc(C(=O)NC[C@@H]4C[C@@H](F)CN4)c(F)c3)n2n1 gave a concentration at […] [4] of 150 ng/mL, a logD [1] of 3 and a Papp [2] of 40 ×10⁻⁶ cm/s.

O=C(NC[C@@H]1C[C@@H](F)CN1)c1ccc(-c2cnc3ccc(NCCCF)nn23)cc1F gave a concentration at […] [4] of 480 ng/mL, a logD [1] of 2.5 and a Papp [2] of 33 ×10⁻⁶ cm/s.

In the case of O=C(NC[C@@H]1C[C@@H](F)CN1)c1ccc(-c2cnc3ccc(NCCCCF)nn23)cc1F, the concentration at […] [4] is reported as 420 ng/mL, the logD [1] is reported as 2.8 and the Papp [2] is reported as > 50 ×10⁻⁶ cm/s.

For O=C(NC[C@@H]1C[C@@H](F)CN1)c1ccc(-c2cnc3ccc(NCCCCCF)nn23)cc1F, the concentration at […] [4] was 110 ng/mL, the logD [1] was 3.3 and the Papp [2] was 37 ×10⁻⁶ cm/s.
